This is a sample that favours compounds with a hit; in the whole collection about 3.1% have one here.
OX1R antag-1 – OX1R (human) antagonism; inhibition, % at 6.6 µM; O43613; AID 485270; OX1R-expressing cells, FRET antagonist read-out; 330,000 tested, 1.8% active; in the data active = inhibition mostly above about 38%, no sharp cut-off; inactive = mostly below about 40%;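 note: 0% = agonist challenge alone and 100% = reference antagonist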
Target sequence (O43613 whole entry, looked up): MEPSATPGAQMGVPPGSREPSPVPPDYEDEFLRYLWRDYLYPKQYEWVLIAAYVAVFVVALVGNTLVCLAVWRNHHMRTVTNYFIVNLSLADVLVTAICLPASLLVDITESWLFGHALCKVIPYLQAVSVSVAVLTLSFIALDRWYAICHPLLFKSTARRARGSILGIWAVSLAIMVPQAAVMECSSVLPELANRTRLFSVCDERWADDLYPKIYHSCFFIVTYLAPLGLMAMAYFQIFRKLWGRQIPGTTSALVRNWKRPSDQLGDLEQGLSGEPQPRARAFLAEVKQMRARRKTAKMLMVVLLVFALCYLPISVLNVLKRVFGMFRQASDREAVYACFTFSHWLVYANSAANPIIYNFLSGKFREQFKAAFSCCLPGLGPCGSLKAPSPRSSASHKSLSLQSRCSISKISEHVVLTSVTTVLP
OX1R antag-2 – blocks the human orexin 1 receptor | O43613 | CHO/OX1R cells, Fluo-8 calcium fluorescence, orexin A | inhibition, % at 5 µM | 330,000 tested, 0.43% active;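 active = inhibition above its plate's threshold, mean inhibition of all tested compounds on the plate plus 3 SD, cut at about 37% in these data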;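 note: 0% = orexin A challenge wells and 100% = SB-334867-A antagonist wells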
GPR7 antagonist – antagonists of human GPR7 (neuropeptides B/W receptor 1); P48145; GPR7-expressing cells, fluorescence antagonist assay; inhibition, % at 4.4 µM; 290,000 tested, 1.1% active; in the data active = inhibition above about 16%, passing the limit was not always enough;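 note: cells stimulated with the agonist NPW; 0% = agonist with vehicle and 100% = vehicle without agonist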
GalR3 antagonist – human GalR3 antagonism | O60755 | HEK293 GalR3-CNG cAMP membrane potential fluorescence; galR3 body fused to GalR1 C-terminus | inhibition, % at 3 µM | 360,000 tested, 0.44% active | AID 651719;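 active = inhibition above the screen-wide average plus 3 SD, cut at about 13% in these data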;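 note: forskolin and galanin both at EC90 stimulate the cells; cAMP rise reported by CNG channel membrane potential dye signal; 0% = forskolin plus galanin with DMSO and 100% = forskolin alone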
CHO parental Ca – signal in parental CHO cells, OX1R antagonist counter-screen; 330,000 tested, 0.63% active; parental CHO-K1, ATP-induced calcium, Fluo-8 fluorescence; inhibition, % at 5.6 µM;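 active = inhibition above that plate's mean sample inhibition plus 3 SD, cut at about 26% in these data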;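 note: 0% = ATP-challenged DMSO wells and 100% = DMSO wells without ATP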
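test system = CHO parental line | reagent = ATP stimulus | measured by = intracellular calcium via Fluo-8 no-wash fluorescent dye | control set = ATP and no-ATP DMSO wells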
OX1R HTRF confirm – confirmation of human orexin 1 receptor antagonists, HTRF format; shares compounds with OX1R antag-1; OX1R-expressing cells, HTRF antagonist assay; inhibition, % at 6.6 µM; 1,800 tested, 49% active; AID 492964; in the data active = inhibition above about 55%;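 note: CHO cells expressing OX1R stimulated with orexin A at about EC80; 0% = agonist challenge alone and 100% = reference antagonist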
CHO-K1 HTRF – counter-screen: parental CHO-K1 HTRF response. parental CHO-K1 cells, HTRF counterscreen. inhibition, % at 6.6 µM. 1,800 tested, 48% active. shares compounds with OX1R antag-1. AID 493232; in the data active = inhibition above about 17%;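 note: 0% = agonist challenge with vehicle and 100% = vehicle alone without agonist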
An asterisk follows results filed as active; . = no result given.

SMILES	OX1R antag-1	OX1R antag-2	GPR7 antagonist	GalR3 antagonist	CHO parental Ca	OX1R HTRF confirm	CHO-K1 HTRF
Cc1oc2c(c1C(=O)O)C(=O)c1ccccc1C2=O	97*	0	-13	1	-6	72*	86*
Cc1c(C(=O)O)nn(-c2cccc(C(F)(F)F)c2)c(=O)c1C#N	38	-13	-10	-5	0	.	.
C=CCN(CC=C)C(=O)C1c2ccccc2Oc2ccccc21	.	.	.	-2	.	.	.
CCOC(=O)c1c(COC(=O)c2ccco2)nc2ccccc2[n+]1[O-]	107*	-13	-3	0	-24	53	28*
Cc1onc(-c2ccccc2)c1C(=O)Nc1nc(-c2ccc(F)c(F)c2)cs1	18	-36	-24	-2	-22	.	.
COc1ccc(NC(=O)Nc2ccc(OC)cc2)cc1	16	-8	-10	-5	0	.	.
COC(CNC(=O)c1ccc2nc(-c3cccs3)c(-c3cccs3)nc2c1)OC	84*	1	-1	1	-18	42	6
CCN(CC)CCNc1cc(C)nc2c1C(=O)C(=O)C=C2N1CCCCC1	83*	-20	-7	-1	-18	47	76*
OCc1cn(-c2ccccc2)nc1-c1cc2ccccc2o1	81*	-13	-2	1	0	35	12
NCCCC[C@@H]1NC(=O)c2cc([N+](=O)[O-])cc(I)c2SC[C@@H](C(=O)NCC(N)=O)NC(=O)CNC1=O	87*	-15	2	.	-1	31	56*
Cc1cnc(N=Nc2ccccc2)[nH]1	.	.	.	-4	.	.	.
C=CCn1c(SC(C)C(=O)c2c(N)n(C)c(=O)n(C)c2=O)nnc1-c1ccoc1C (stereo unspecified)	7	-2	.	-5	-11	.	.
COc1cccc2cc(-c3nc4ccccc4o3)c(=O)oc12	123*	0	0	-6	-22	25	18*
COc1cccc(C(=O)N[C@@H](Cc2cccnc2)C(=O)N2CCC[C@H]2C(=O)NCc2ccccc2)c1	.	.	.	0	.	.	.
CCOC(=O)c1nn(-c2ccc(F)cc2)c(=O)cc1OCC(=O)Nc1ccc(F)c(F)c1	22	-13	.	0	-5	.	.
COc1ccc(NC(=O)c2ccc(NCC3CCCO3)c([N+](=O)[O-])c2)cc1 (stereo unspecified)	77*	5	-4	-5	0	29	18*
COc1ccccc1N(CC(O)Cn1c2ccccc2c2ccccc21)S(=O)(=O)c1ccccc1 (stereo unspecified)	14	1	6	-3	-6	.	.
CCCC(C)C(=O)NC1CCCCN(C)C1=O (stereo unspecified)	.	.	.	-9	.	.	.
CSc1ncc(C(=O)Nc2cccc(Cl)c2)c(C)n1	.	.	-11	-9	.	.	.
O=Nc1c(-c2ccccc2)cc2ccccn12	153*	-4	4	-7	-8	64*	86*
COC(=O)Nc1nc2ccc(SC(C)C)cc2[nH]1	24	7	.	.	-3	.	.
CC1CCc2c(sc3ncn(CC(=O)N4CCCCC4)c(=O)c23)C1 (stereo unspecified)	12	-25	0	-3	-17	.	.
COc1ccc(S(=O)(=O)Nc2cccc3c2O[C@H](CN(C)C(=O)NC(C)C)[C@@H](C)CN([C@H](C)CO)C3=O)cc1	3	-10	.	-6	-2	.	.
CC(C)(C)NS(=O)(=O)c1ccc(NC(=S)NC(=O)C2CC2)cc1	26	1	18	-3	11	.	.
Nc1c([N+](=O)[O-])cc(-c2cnc[nH]2)cc1[N+](=O)[O-]	102*	3	-18	-7	7	61*	102*
SMILES	OX1R antag-1	OX1R antag-2	GPR7 antagonist	GalR3 antagonist	CHO parental Ca	OX1R HTRF confirm	CHO-K1 HTRF
Cc1cc(C)c(O)c(-c2cc(C(=O)NCCc3ccc(S(N)(=O)=O)cc3)[nH]n2)c1	98*	-18	19	-3	-3	19	-1
COCCN(C(=O)CSc1nc2ccc(OC)cc2[nH]1)c1c(N)n(Cc2ccccc2)c(=O)[nH]c1=O	90*	-15	.	-4	-7	17	-4
CCOC(=O)C1(CC)NC(c2cccc(F)c2)C2C(=O)N(CC)C(=O)C21 (stereo unspecified)	89*	-6	10	-1	-3	11	-2
COc1ccc(NC(=O)c2cccnc2)c([N+](=O)[O-])c1	123*	5	7	-9	-1	32	16
CCc1ccc(C(=O)NNC(=O)CN2C(=O)NC(CC)(c3ccccc3)C2=O)cc1 (stereo unspecified)	33	12	.	-3	7	.	.
CC(=O)c1ccc(NC2=C(N3CCOCC3)C(=O)c3ccccc3C2=O)cc1	22	-11	-7	-6	-11	.	.
c1csc(-c2nnc(-c3ccc(N4CCOCC4)cc3)o2)c1	77*	14	-3	-2	-10	83*	12
Nc1ccc2nc(-c3ccccc3)[nH]c2c1	11	-11	-2	0	-1	.	.
O=[N+]([O-])c1ccc(N2CCCCC2)nc1N1CCCCC1	9	-37	-13	-1	-14	.	.
COC(=O)[C@]12C[C@H](CC(=O)NCC3CCCCC3)C(=O)N(Cc3ccc4c(c3)OCO4)C1=C[C@H](COCc1ccccc1)O[C@@H]2C	.	.	.	-9	.	.	.
CCOC(=O)C1CCCN(C(=O)c2ccc(S(=O)(=O)NCc3ccco3)cc2)C1 (stereo unspecified)	16	-20	.	-2	-5	.	.
[O-][n+]1onc2c1CCc1nnc(-c3ccccc3)cc1-2	151*	-18	12	9	-21	39	70*
N#CC1=C(N)Oc2cc(O)ccc2C1c1ccncc1 (stereo unspecified)	111*	2	18	-2	-8	13	-6
COc1ccc(-c2nn(CCC(=O)O)cc2/C=C2\SC(N)=NC2=O)cc1	77*	22	-6	-1	0	41	31*
Cc1ccc(NC(=O)COc2ccccc2)cc1S(=O)(=O)N1CCCCCC1	98*	-28	.	-3	-9	20	5
Cc1ccc(NS(=O)(=O)c2cccc(C(=O)N(C)Cc3cccs3)c2)cc1	10	-17	.	-5	-13	.	.
O=C(COC(=O)c1ccc([N+](=O)[O-])s1)NCc1ccc(F)cc1	89*	-9	-6	-12	-10	46	48*
Cc1ccc(N2C(=O)c3ccc(C(=O)NCCN4CCOCC4)cc3C2=O)cc1	82*	-12	-2	-2	-6	51	44*
O=C(CCCNS(=O)(=O)c1cccc2nsnc12)NCc1ccccc1	28	-23	-9	4	-10	.	.
CC(=O)c1nnn(-c2ccc([N+](=O)[O-])cc2)c1C	123*	-11	-16	-4	-4	42	59*
O=C1OCCN1/N=C/c1ccc([N+](=O)[O-])o1	79*	14	-3	.	-13	60*	93*

Assay outcomes as filed in PubChem.
